Source: ChEMBL document CHEMBL1123657, “Anthrapyrazole anticancer agents. Synthesis and structure-activity relationships against murine leukemias” (J Med Chem, 1987)

Legend:
P388 [1] = test: Activity against P388 leukemia cells in mice, by intraperitoneal dosing and net log tumor cell kill was reported; assay type: functional, Mus musculus
L1210 [2] = test: Tested in vitro against murine L1210 leukemia.; assay type: functional, cell-based; conditions: Mus musculus
B16 [3] = test: Optimal dose per injection in mg/kg required to inhibit growth of murine B-16 melanoma in vivo; assay type: functional, Mus musculus
Procedure, shortened: (§1)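 Murine B-16 melanoma in vivo: tumor implanted ip, compound given ip on days 1–9 (ip/ip; D1–9), dosed as mg/kg per injection. Activity expressed as T/C (%) plus number of cures, taken at the optimal dose.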

P388 [4] = test: Optimal dose per injection in mg/kg required to inhibit growth of P388 leukemia cells in mice; assay type: functional, Mus musculus
Procedure, shortened: (§2)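 P388 leukemia implanted ip in mice; drug given ip on days 1 and 5 (ip/ip; D1,5), dosed in mg/kg per injection. Read-out is treated/control (T/C, %) with cures counted, reported at the optimal dose.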

B16 [5] = test: Tested for activity against murine B-16 melanoma in mice and percent treated to the control values with the number of 60 day survivors; assay type: functional, Mus musculus; procedure, shortened: as §1
P388 [6] = test: Inhibition of P388 leukemia cells in mice, measured as percent treated to the control values with the number of 30 day survivors; assay type: functional, Mus musculus; procedure, shortened: as §2
L1210 [7] = test: Compound was tested in vitro against murine L1210 leukemia; IA means inactive.; assay type: functional, cell-based, Mus musculus

Structure (SMILES) | Activity (P388 [1]) | IC50 (L1210 [2]) [nM] | Optimal dose (B16 [3]) [mg/kg] | Dose (P388 [4]) [mg/kg] | T/C (B16 [5]) [%] | T/C (P388 [6]) [%] | IC50 (L1210 [7])
COc1cccc2c1C(=O)c1c(O)c3c(c(O)c1C2=O)C[C@@](O)(C(=O)CO)C[C@@H]3O[C@H]1C[C@H](N)[C@H](O)[C@H](C)O1 [DOXORUBICIN] | 5.6 | 69 | 1 | 8 | 434 | 225 | –
COCCn1nc2c3c(c(NCCN)ccc31)C(=O)c1c(O)ccc(O)c1-2.Cl | -0.6 | – | – | 50 | – | 127 | Not Active
Cl.NCCCCNc1ccc2c3c(nn2CCNCCO)-c2c(O)ccc(O)c2C(=O)c13 | 3.4 | – | – | 100 | – | 173 | Not Active
CN(CCNc1ccc2c3c(nn2CCNCCO)-c2c(O)ccc(O)c2C(=O)c13)C(=O)OCc1ccccc1 | – | – | – | – | – | – | Not Active
Cl.NCCn1nc2c3c(c(NCCNCCO)ccc31)C(=O)c1c(O)ccc(O)c1-2 | > 6.7 | 580 | 3 | 12.5 | 306 | 270 | –
Cl.NCCCCCNc1ccc2c3c(nn2CCNCCO)-c2c(O)ccc(O)c2C(=O)c13 | 1.5 | – | – | 100 | – | 150 | Not Active
Cl.O=C1c2c(O)ccc(O)c2-c2nn(CCCNCCO)c3ccc(NCCNCCO)c1c23 | >7 | – | – | 100 | – | 275 | Not Active
O=C1c2c(O)ccc(O)c2C(=O)c2c(NCCNCCO)ccc(NCCNCCO)c21 [MITOXANTRONE] | >6.8 | 1.6 | 0.6 | 3 | 265 | 267 | –
CCN(CC)CCn1nc2c3c(c(NCCC(=O)O)ccc31)C(=O)c1ccccc1-2 | -1.3 | – | – | 12.5 | – | 117 | Not Active
CCN(CC)CCCCNc1ccc2c3c(nn2CCO)-c2ccccc2C(=O)c13.Cl | -1.3 | – | – | 300 | – | 115 | Not Active
CNCCNc1ccc2c3c(nn2CCNCCO)-c2c(O)ccc(O)c2C(=O)c13 [TELOXANTRONE] | >6.6 | 140 | 1.5 | 12.5 | 357 | – | –
CCN(CC)CCn1nc2c3c(c(NCCN)ccc31)C(=O)c1c(O)ccc(O)c1-2.Cl | >7.1 | 46 | 3.6 | 12.5 | 176 | 280 | –
Cl.O=C1c2ccccc2-c2nn(CCO)c3ccc(NCCN4CCOCC4)c1c23 | -1.5 | – | – | 25 | – | 100 | Not Active
O=C(O)CCNc1ccc2c3c(nn2CCO)-c2ccccc2C(=O)c13 | -1.6 | – | – | 25 | – | 98 | Not Active
CCN(CC)CCCCCCCNc1ccc2c3c(nn2CCO)-c2ccccc2C(=O)c13.Cl | -1.6 | – | – | 100 | – | 98 | Not Active
Cl.NCCCNc1ccc2c3c(nn2CCNCCO)-c2c(O)ccc(O)c2C(=O)c13 | >6.5 | 960 | 8 | 45 | 338 | 294 | –
CCN(CC)CCn1nc2c3c(c(NCCNCCO)ccc31)C(=O)c1c(O)ccc(O)c1-2.Cl | >6.8 | 130 | 6 | 12.5 | – | 264 | –
CCN(CC)CC(O)Cn1nc2c3c(c(NCCN)ccc31)C(=O)c1c(O)ccc(O)c1-2.Cl (configuration not stated) | >6.7 | – | – | 6.25 | – | 262 | Not Active

Structure (SMILES) | Activity (P388 [1]) | IC50 (L1210 [2]) [nM] | Optimal dose (B16 [3]) [mg/kg] | Dose (P388 [4]) [mg/kg] | T/C (B16 [5]) [%] | T/C (P388 [6]) [%] | IC50 (L1210 [7])
CSCCn1nc2c3c(c(NCCNCCO)ccc31)C(=O)c1c(O)ccc(O)c1-2.Cl | 0.3 | – | – | 6.25 | – | 140 | Not Active
Cl.NCCNCCNc1ccc2c3c(nn2CCO)-c2c(O)ccc(O)c2C(=O)c13 | 1.2 | – | – | 200 | – | 174 | Not Active
COCCn1nc2c3c(c(NCCNCCO)ccc31)C(=O)c1c(O)ccc(O)c1-2.Cl | 0.3 | 1600 | – | 100 | – | 140 | –
CCN(CC)CC(O)Cn1nc2c3c(c(NCCNCCO)ccc31)C(=O)c1c(O)ccc(O)c1-2.Cl (configuration not stated) | 5.3 | 840 | – | 12.5 | – | 223 | –
Cl.O=C1c2ccccc2-c2nn(CCO)c3ccc(NCCN4CCNCC4)c1c23 | -1.3 | – | – | 50 | – | 109 | Not Active
Cl.NCCCNCCCCNCCCNc1ccc2c3c(nn2CCNCCO)-c2c(O)ccc(O)c2C(=O)c13 | 0.6 | – | – | 12.5 | – | 145 | Not Active
Cl.NCCCn1nc2c3c(c(NCCNCCO)ccc31)C(=O)c1c(O)ccc(O)c1-2 | >6.6 | 160 | 6.25 | 50 | 375 | – | –
CCN(CC)CCNc1ccc2c3c(nn2CCN(CC)CC)-c2ccccc2C(=O)c13.Cl | -1.4 | 390 | – | 50 | – | 106 | –
CCN(CC)CCCNc1ccc2c3c(nn2CCO)-c2ccccc2C(=O)c13.Cl | -1.5 | – | – | 200 | – | 104 | Not Active
Cl.O=C1c2c(O)ccc(O)c2-c2nn(CCNCCO)c3ccc(NCCCNCCO)c1c23 | >6.8 | 1800 | – | 6.25 | – | 254 | –
Cl.Cn1nc2c3c(c(NCCN)ccc31)C(=O)c1c(O)ccc(O)c1-2 | 0 | 240 | – | 12.5 | – | 138 | –
CCN(CC)CCn1nc2c3c(c(NCCN(C)C(=O)OCc4ccccc4)ccc31)C(=O)c1c(O)ccc(O)c1-2 | – | – | – | – | – | – | Not Active
CCN(CC)CCNc1ccc2c3c(nn2C)-c2ccccc2C(=O)c13.Cl | -1.5 | 670 | – | 400 | – | 98 | –
Cl.Cn1nc2c3c(cccc31)C(=O)c1c(NCCNCCO)cccc1-2 | -1.3 | 1200 | – | 200 | – | 118 | –
Cl.O=C1c2c(O)ccc(O)c2-c2nn(CCNCCO)c3ccc(NCCN4CCOCC4)c1c23 | 2.9 | 650 | – | 50 | – | 177 | –
Cl.O=C1c2c(O)ccc(O)c2-c2nn(CCO)c3ccc(NCCN4CCOCC4)c1c23 | -1.2 | 1100 | – | 400 | – | 122 | –
CN(C)CCNCCNc1ccc2c3c(nn2CCCN)-c2c(O)ccc(O)c2C(=O)c13.Cl | 5.6 | 640 | – | 25 | – | 228 | –
